TAAR1 ag – agonists of human TAAR1; CHO RD-HGA16 TAAR1, Fluo-8 calcium fluorescence; vehicle wells 0%, saturating PEA agonist 100%; activation, % at 3 µM; 360,000 compounds, 0.99% hits;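 active = activation above the mean activation of all test compounds in the run plus 3 SD, cut at about 38% in these data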
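Signal – calcium-sensitive Fluo-8 signal, excitation 470-495, emission 515-575 nm · System – RD-HGA16 (CHO) cells co-expressing Gα16 and hTAAR1 · Incubation – 17-24 h seeding, 75 min 37 °C dye, 30 min RT · Compound dosing – 3 µM single concentration · Repeats – no replicates (n 1)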
V1R ag counter – activates human V1a receptor in oxytocin agonist counter-screen. P37288. CHO-V1R cells, Fluo-8 calcium fluorescence, agonist mode; 0% DMSO, 100% 3 nM vasopressin. activation, % at 3 µM. 320,000 compounds, 0.25% hits;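 active = activation above the mean activation of all tested compounds plus 3 SD, per screening run, cut at about 20% in these data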;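 also: signal is peak over basal fluorescence ratio across a 100 second FLIPR read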
Target sequence (P37288 whole entry, looked up): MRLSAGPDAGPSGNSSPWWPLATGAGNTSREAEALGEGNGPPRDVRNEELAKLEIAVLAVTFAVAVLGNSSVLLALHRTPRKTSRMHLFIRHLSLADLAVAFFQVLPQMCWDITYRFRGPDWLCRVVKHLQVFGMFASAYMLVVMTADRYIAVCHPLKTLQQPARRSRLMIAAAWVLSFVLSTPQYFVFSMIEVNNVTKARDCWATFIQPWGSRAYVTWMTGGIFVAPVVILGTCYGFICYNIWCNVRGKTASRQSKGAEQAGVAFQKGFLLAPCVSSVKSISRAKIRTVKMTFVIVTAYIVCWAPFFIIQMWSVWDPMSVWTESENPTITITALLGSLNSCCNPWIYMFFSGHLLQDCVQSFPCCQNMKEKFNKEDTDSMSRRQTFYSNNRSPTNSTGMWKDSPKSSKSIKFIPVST
OXTR potentiate – potentiates the human oxytocin receptor response. activation, % at 3 µM. AID 2445. CHO-OTR cells, Fluo-8 calcium fluorescence, potentiator mode; 0% = oxytocin EC15, 100% = EC100. P30559. 320,000 compounds, 0.061% hits;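 active = activation above that plate's cutoff, the mean activation of tested compounds plus 3 SD, cut at about 6.6% in these data, passing the limit was not always enough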
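test system = CHO-OTR cells, human receptor | compound = single-point 3.0 µM | schedule = 6 min compound pre-incubation at room temperature, 100 s kinetic read | signal = Fluo-8 no-wash calcium dye fluorescence, excitation 470-495 nm, emission 515-575 nm | repeats = single well per compound, singlicate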
OXTR ag – activates the human oxytocin receptor; P30559; CHO-OTR cells, Fluo-8 calcium fluorescence; normalized: DMSO 0%, oxytocin 100%; activation, % at 3 µM; 320,000 compounds, 0.32% hits; AID 2435;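 active = activation above the mean of all tested compounds plus 3 SD, cutoff set per screening run, cut at about 20% in these data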;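 also: peak over basal fluorescence ratio from a 100 s FLIPR kinetic read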
TAAR1 antagonist – human TAAR1 antagonism. Q96RJ0. CHO RD-HGA16 TAAR1, Fluo-8 calcium fluorescence, antagonist. inhibition, % at 3 µM. 360,000 compounds, 1.5% hits;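 active = inhibition above a per-plate cutoff, the mean inhibition of test compounds on that plate plus 3 SD, cut at about 49% in these data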
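Test system: CHO RD-HGA16 cells bearing hTAAR1 | Reagent: β-PEA, EC80 | Compound dosing: 3 µM, single point | Schedule: Dye loading 75 min at 37 °C, then 30 min room temperature | Signal: Calcium fluorescence with Fluo-8 | Evaluation: Percent inhibition of PEA-evoked calcium signal, max/basal emission ratio | Control set: DMSO-only wells and EC80 β-PEA-stimulated wells | Repeats: Singlicate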
TAAR1 ag conf – human TAAR1 agonism, confirmed | activation, % at 3 µM | CHO RD-HGA16 TAAR1, Fluo-8 calcium fluorescence; scaled: DMSO 0%, maximal phenethylamine 100% | AID 651783 | shares compounds with TAAR1 ag | 2,400 compounds, 82% hits;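 active = activation above a cutoff set at the run's mean compound activation plus 3 SD, cut at about 39% in these data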
Ga16 ag counter – counter-screen for TAAR1 agonists: nonselective agonists in parental cells; shares compounds with TAAR1 ag; CHO-Ga16 parental, Fluo-8 calcium fluorescence; normalized to maximal ATP response, DMSO zero; activation, % at 3 µM; 2,400 compounds, 50% hits; AID 651787;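 active = activation above the run cutoff, the mean activation over all tested wells plus 3 SD, cut at about 12% in these data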
TAAR1 desens – human TAAR1 agonist that also desensitizes the receptor | AID 651951 | shares compounds with TAAR1 ag | CHO RD-HGA16 hTAAR1, Fluo-8 calcium, beta-PEA response inhibition | 2,400 compounds, 46% hits | inhibition, % at 3 µM;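 active = inhibition above the run cutoff, the mean inhibition of all test compounds plus 3 SD, cut at about 49% in these data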;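 also: beta-PEA stimulus applied at its EC80; loss of beta-PEA calcium signal after compound pretreatment read as receptor desensitization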
Ga16 antag count – counter-screen for TAAR1 agonists: nonselective Ga16 antagonists | shares compounds with TAAR1 ag | CHO-Ga16 ATP-induced calcium, Fluo-8 fluorescence | inhibition, % at 3 µM | 2,400 compounds, 39% hits;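 active = inhibition above the plate's mean compound inhibition plus 3 SD, computed per plate, cut at about 22% in these data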
Hits are given with their value; n = inactive; x = no result given. Shown are actives, neighbours in structure and some others; about 2.3% of the full set was active somewhere.

SMILES	TAAR1 ag	V1R ag counter	OXTR potentiate	OXTR ag	TAAR1 antagonist	TAAR1 ag conf	Ga16 ag counter	TAAR1 desens	Ga16 antag count
CCOC(=O)c1nc(-c2ccc(OC)c(OC)c2)cnc1C#N	n	n	n	n	n	x	x	x	x
O=C(NCC1CC1)c1ccc(Nc2nc3ccc(Br)cc3[nH]2)cc1	49	n	n	n	93	45	n	67	n
Cc1nc2ccccc2c(=O)n1/N=C/c1ccccc1O	n	n	n	n	n	x	x	x	x
COc1ccc(C(=O)NNC(=S)NC(=O)c2ccc(OC)cc2)cc1	110	28	n	43	81	88	89	49	47
CCCCc1nnc2c(N(C)S(=O)(=O)c3ccc(C)cc3)nc3ccccc3n12	57	n	n	n	n	n	n	n	n
CCC(=O)NNC(=O)c1cc(COc2cc(Cl)cc(Cl)c2)on1	55	n	n	n	n	40	21	n	n
O=c1[nH]c(CN(CCc2ccccc2)S(=O)(=O)c2ccc(Cl)cc2)nc2ccccc12	79	n	n	n	73	90	14	95	24
Cc1cccc(C(=O)NC(=S)NNC(=O)COc2ccc(Cl)cc2)c1	99	x	x	x	53	104	84	76	53
CC1CCCC/C1=N\NC(=S)NCCc1ccccc1 (centres undefined)	57	n	n	n	n	45	n	n	n
O=C(O)c1[nH]c2ccc(Br)cc2c1CCN1C(=O)c2cccc([N+](=O)[O-])c2C1=O	n	n	n	n	n	x	x	x	x
CC(Oc1ccc(Cl)cc1Cl)C(=O)Nc1ccc(N2CCN(C)CC2)cc1 (centres undefined)	53	n	n	n	n	60	n	n	n
O=C(N[C@H](C(=O)N1CCC[C@H]1C(=O)NCc1ccccc1)C1CCCCC1)c1ccc(Cl)cc1Cl	n	x	x	x	n	x	x	x	x
Cc1ccc(S(=O)(=O)NC(=O)NCCc2ccccc2)cc1	71	n	n	n	n	81	n	n	n
CN(C)CCN(C(=O)C1CCN(S(=O)(=O)c2cccs2)CC1)c1nc2ccc(F)cc2s1	n	n	n	n	n	x	x	x	x
O=C(NC1CCC(Oc2ccc(C(=O)O)cc2)CC1)NC12CC3CC(CC(C3)C1)C2 (centres undefined)	n	n	n	n	n	x	x	x	x
O=C(CSc1n[nH]c(-c2ccccc2)n1)NC(=O)NCc1ccco1	x	n	n	n	x	x	n	x	n
Cc1cc(N(C)C)nc(Nc2ccccc2)n1	92	n	n	n	87	108	n	99	n
CCOC(=O)C1CSCCS(=O)(=O)N1Cc1ccccc1F (centres undefined)	n	x	x	x	n	x	x	x	x
CC(C)(C)OC(=O)CNC(=O)c1[nH]cnc1C(=O)NCCCCCN	n	n	n	n	n	x	x	x	x
O=C(COc1ccccc1)NNC(=S)NC(=O)c1ccc(Cl)cc1Cl	x	n	n	n	x	x	x	x	x
Nc1nonc1-n1nnc(C(=O)N/N=C/c2ccoc2)c1-c1ccccc1	85	n	n	n	n	53	46	n	n
Cc1ccc(-n2c(SCC(N)=O)nnc2-c2ccc(S(=O)(=O)N3CCCCC3)cc2)c(C)c1	38	n	n	n	n	n	16	n	34
CCC(C(=O)N/N=C/c1cccnc1)c1ccccc1 (centres undefined)	n	n	n	n	n	x	x	x	x
O=C(NCc1ccc(Cl)cc1)c1cccc(NC(=O)c2ccccc2)c1	n	n	n	n	n	x	x	x	x
